In ChEMBL document CHEMBL1132584, “5-Alkyl-2-(alkylthio)-6-(2,6-dihalophenylmethyl)-3, 4-dihydropyrimidin-4(3H)-ones: novel potent and selective dihydro-alkoxy-benzyl-oxopyrimidine derivatives” (J Med Chem, 1999):

What was measured:
MT4 [1] = test: Selectivity index measured as the ratio of CC50 / EC50.; type: functional
Outline: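 Selectivity index: CC50 in mock-infected MT-4 cells divided by EC50 against HIV-1 IIIB cytopathicity in MT-4 cells, both from MTT read-out after 4-day culture.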

[2] = molecular target: Human immunodeficiency virus type 1 reverse transcriptase (Human immunodeficiency virus 1, UniProt Q72547); test: Concentration required to inhibit the HIV-1 reverse transcriptase activity by 50%.
Outline: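 Purified recombinant HIV-1 RT, RNA-dependent polymerase activity. Substrate: [³H]dGTP, […] (1 Ci/mmol). Reaction 30 min at 37 °C, then acid-insoluble radioactivity counted on glass-fibre filters.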

MT4 [3] = test: Concentration required to achieve 50% protection of MT-4 cells from HIV-1-induced cytopathogenicity.; type: functional, cell-based; conditions: Homo sapiens
Outline: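 MT-4 cells (1×10^4/well) exposed to test compound dilutions (DMSO stock 200 mM, diluted in medium), then infected with HIV-1 IIIB at 100 CCID50/well; 4-day incubation at 37 °C; viable cells counted by MTT; EC50 is the dose giving 50% protection from virus-induced cytopathicity; means of at least two separate experiments.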

MT4 [4] = test: Cytotoxicity against mock-infected MT-4 cells.; type: functional; conditions: Homo sapiens
Outline: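 Mock-infected MT-4 cells (1×10^4/well) incubated 4 days at 37 °C alongside the antiviral assay with serial compound dilutions (from 200 mM DMSO stock); viability read by MTT; CC50 is the dose lowering viability of mock-infected cells by 50%; means of at least two separate experiments.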

CCC(C)Sc1nc(O)cc(Cc2ccccc2)n1 (stereo not drawn)
Selectivity index (MT4 [1]): 125 SI
IC50 [2]: 1 µM

CCC(C)Sc1nc(O)c(C)c(Cc2ccc(Cl)cc2)n1 (stereo not drawn)
Selectivity index (MT4 [1]): >20 SI
EC50 (MT4 [3]): 9.5 µM
CC50 (MT4 [4]): > 200 µM
IC50 [2]: 8.5 µM

CC(C)CSc1nc(O)cc(Cc2c(F)cccc2F)n1
Selectivity index (MT4 [1]): 1300 SI
EC50 (MT4 [3]): 0.14 µM
CC50 (MT4 [4]): 182 µM
IC50 [2]: 0.2 µM

O=c1cc(Cc2c(F)cccc2F)nc(SC2CCCC2)[nH]1
Selectivity index (MT4 [1]): >2500 SI
EC50 (MT4 [3]): 0.08 µM
CC50 (MT4 [4]): > 200 µM
IC50 [2]: 0.08 µM

CCC(C)Sc1nc(O)cc(Cc2ccc(Cl)cc2)n1 (stereo not drawn)
Selectivity index (MT4 [1]): 24 SI
EC50 (MT4 [3]): 5 µM
CC50 (MT4 [4]): 120 µM
IC50 [2]: 4.8 µM

CC(C)Sc1nc(Cc2c(F)cccc2F)cc(=O)[nH]1
Selectivity index (MT4 [1]): >4000 SI
EC50 (MT4 [3]): 0.05 µM
CC50 (MT4 [4]): > 200 µM
IC50 [2]: 0.05 µM

CCC(C)Sc1nc(O)cc(Cc2ccccc2Cl)n1 (stereo not drawn)
Selectivity index (MT4 [1]): 200 SI
EC50 (MT4 [3]): 1 µM
CC50 (MT4 [4]): 200 µM
IC50 [2]: 1.6 µM

Oc1cc(Cc2c(F)cccc2F)nc(SC2CCCCC2)n1
Selectivity index (MT4 [1]): >2500 SI
EC50 (MT4 [3]): 0.08 µM
CC50 (MT4 [4]): > 200 µM
IC50 [2]: 0.09 µM

CC(C)CSc1nc(O)cc(Cc2c(Cl)cccc2Cl)n1
Selectivity index (MT4 [1]): >444 SI
EC50 (MT4 [3]): 0.45 µM
CC50 (MT4 [4]): > 200 µM
IC50 [2]: 0.6 µM

CSc1nc(O)c(C)c(Cc2c(F)cccc2F)n1
Selectivity index (MT4 [1]): 1053 SI
EC50 (MT4 [3]): 0.19 µM
CC50 (MT4 [4]): 200 µM
IC50 [2]: 0.2 µM

CSc1nc(O)cc(Cc2c(Cl)cccc2Cl)n1
Selectivity index (MT4 [1]): >62 SI
EC50 (MT4 [3]): 3.2 µM
CC50 (MT4 [4]): > 200 µM
IC50 [2]: 3 µM

CCC(C)Sc1nc(O)cc(Cc2cccc([N+](=O)[O-])c2)n1 (stereo not drawn)
Selectivity index (MT4 [1]): 392 SI
EC50 (MT4 [3]): 0.4 µM
CC50 (MT4 [4]): 157 µM
IC50 [2]: 0.3 µM

CCC(C)Sc1nc(O)cc(Cc2ccccc2[N+](=O)[O-])n1 (stereo not drawn)
Selectivity index (MT4 [1]): >800 SI
EC50 (MT4 [3]): 0.25 µM
CC50 (MT4 [4]): > 200 µM
IC50 [2]: 0.3 µM

CCC(C)Sc1nc(O)cc(Cc2ccc([N+](=O)[O-])cc2)n1 (stereo not drawn)
Selectivity index (MT4 [1]): 101 SI
EC50 (MT4 [3]): 1.5 µM
CC50 (MT4 [4]): 151 µM
IC50 [2]: 1.2 µM

CCC(C)Sc1nc(O)c(C)c(Cc2ccc(F)cc2)n1 (stereo not drawn)
Selectivity index (MT4 [1]): 9.5 SI
EC50 (MT4 [3]): 11 µM
CC50 (MT4 [4]): 105 µM
IC50 [2]: 13 µM

Cc1c(O)nc(SC2CCCCC2)nc1Cc1c(F)cccc1F
Selectivity index (MT4 [1]): >2222 SI
EC50 (MT4 [3]): 0.09 µM
CC50 (MT4 [4]): > 200 µM
IC50 [2]: 0.07 µM

CCCCSc1nc(O)cc(Cc2c(Cl)cccc2Cl)n1
Selectivity index (MT4 [1]): >454 SI
EC50 (MT4 [3]): 0.44 µM
CC50 (MT4 [4]): > 200 µM
IC50 [2]: 0.5 µM

CCC(C)Sc1nc(O)cc(Cc2c(F)cccc2F)n1 (stereo not drawn)
Selectivity index (MT4 [1]): >5000 SI
EC50 (MT4 [3]): 0.04 µM
CC50 (MT4 [4]): > 200 µM
IC50 [2]: 0.05 µM

CCC(C)Sc1nc(O)c(C)c(Cc2c(F)cccc2F)n1 (stereo not drawn)
Selectivity index (MT4 [1]): >4000 SI
EC50 (MT4 [3]): 0.05 µM
CC50 (MT4 [4]): > 200 µM
IC50 [2]: 0.05 µM

Oc1cc(Cc2c(Cl)cccc2Cl)nc(SC2CCCCC2)n1
Selectivity index (MT4 [1]): >333 SI
EC50 (MT4 [3]): 0.6 µM
CC50 (MT4 [4]): > 200 µM
IC50 [2]: 0.4 µM

Cc1c(Cc2c(F)cccc2F)nc(SC2CCCC2)[nH]c1=O
Selectivity index (MT4 [1]): >2500 SI
EC50 (MT4 [3]): 0.08 µM
CC50 (MT4 [4]): > 200 µM
IC50 [2]: 0.08 µM

CCCCSc1nc(O)c(C)c(Cc2c(F)cccc2F)n1
Selectivity index (MT4 [1]): >2500 SI
EC50 (MT4 [3]): 0.08 µM
CC50 (MT4 [4]): > 200 µM
IC50 [2]: 0.09 µM

Cc1c(O)nc(SCC(C)C)nc1Cc1c(F)cccc1F
Selectivity index (MT4 [1]): 1640 SI
EC50 (MT4 [3]): 0.1 µM
CC50 (MT4 [4]): 164 µM
IC50 [2]: 0.09 µM

Cc1c(O)nc(SC(C)C)nc1Cc1c(Cl)cccc1Cl
Selectivity index (MT4 [1]): >154 SI
EC50 (MT4 [3]): 1.3 µM
CC50 (MT4 [4]): > 200 µM
IC50 [2]: 1.15 µM

Cc1c(O)nc(SC2CCCCC2)nc1Cc1c(Cl)cccc1Cl
Selectivity index (MT4 [1]): >9 SI
EC50 (MT4 [3]): 22 µM
CC50 (MT4 [4]): > 200 µM
IC50 [2]: 4.9 µM

Cc1c(O)nc(SC2CCCC2)nc1Cc1ccccc1
Selectivity index (MT4 [1]): >333 SI
CC50 (MT4 [4]): > 200 µM
IC50 [2]: 0.5 µM

CCC(C)Sc1nc(O)c(C)c(Cc2cccc(Cl)c2)n1 (stereo not drawn)
Selectivity index (MT4 [1]): >208 SI
EC50 (MT4 [3]): 0.96 µM
CC50 (MT4 [4]): > 200 µM
IC50 [2]: 0.9 µM

CCC(C)Sc1nc(O)c(C)c(Cc2cccc(F)c2)n1 (stereo not drawn)
Selectivity index (MT4 [1]): >166 SI
EC50 (MT4 [3]): 1.2 µM
CC50 (MT4 [4]): > 200 µM
IC50 [2]: 1.5 µM

CCC(C)Sc1nc(O)cc(Cc2cccc(Cl)c2)n1 (stereo not drawn)
Selectivity index (MT4 [1]): 58 SI
EC50 (MT4 [3]): 2 µM
CC50 (MT4 [4]): 116 µM
IC50 [2]: 1.9 µM

Cc1c(O)nc(SC2CCCC2)nc1Cc1c(Cl)cccc1Cl
Selectivity index (MT4 [1]): >111 SI
EC50 (MT4 [3]): 1.8 µM
CC50 (MT4 [4]): > 200 µM
IC50 [2]: 1.7 µM

CCC(C)Sc1nc(O)c(C)c(Cc2ccc([N+](=O)[O-])cc2)n1 (stereo not drawn)
Selectivity index (MT4 [1]): >100 SI
EC50 (MT4 [3]): 2 µM
CC50 (MT4 [4]): > 200 µM
IC50 [2]: 1.8 µM

CCC(C)Sc1nc(O)cc(Cc2c(Cl)cccc2Cl)n1 (stereo not drawn)
Selectivity index (MT4 [1]): >1428 SI
EC50 (MT4 [3]): 0.14 µM
CC50 (MT4 [4]): > 200 µM
IC50 [2]: 0.1 µM

CCC(C)Sc1nc(O)cc(Cc2ccc(F)cc2)n1 (stereo not drawn)
Selectivity index (MT4 [1]): 23 SI
EC50 (MT4 [3]): 8.7 µM
CC50 (MT4 [4]): > 200 µM
IC50 [2]: 7.4 µM

CCC(C)Sc1nc(O)c(C)c(Cc2ccccc2Cl)n1 (stereo not drawn)
Selectivity index (MT4 [1]): >741 SI
EC50 (MT4 [3]): 0.27 µM
CC50 (MT4 [4]): > 200 µM
IC50 [2]: 0.4 µM

CCC(C)Sc1nc(O)c(C)c(Cc2ccccc2F)n1 (stereo not drawn)
Selectivity index (MT4 [1]): 341 SI
EC50 (MT4 [3]): 0.41 µM
CC50 (MT4 [4]): 140 µM
IC50 [2]: 0.41 µM

CC(C)Sc1nc(O)cc(Cc2c(Cl)cccc2Cl)n1
Selectivity index (MT4 [1]): >105 SI
EC50 (MT4 [3]): 1.9 µM
CC50 (MT4 [4]): > 200 µM
IC50 [2]: 1.5 µM

CCC(C)Sc1nc(O)c(C)c(Cc2ccccc2)n1 (stereo not drawn)
Selectivity index (MT4 [1]): 140 SI
IC50 [2]: 0.5 µM

CCC(C)Sc1nc(O)cc(Cc2cccc(F)c2)n1 (stereo not drawn)
Selectivity index (MT4 [1]): >286 SI
EC50 (MT4 [3]): 0.7 µM
CC50 (MT4 [4]): > 200 µM
IC50 [2]: 0.6 µM

Cc1c(Cc2c(F)cccc2F)nc(SC(C)C)[nH]c1=O
Selectivity index (MT4 [1]): >4000 SI
EC50 (MT4 [3]): 0.05 µM
CC50 (MT4 [4]): > 200 µM
IC50 [2]: 0.05 µM

CCOCn1c(Cc2ccccc2)c(C(C)C)c(=O)[nH]c1=O [EMIVIRINE]
Selectivity index (MT4 [1]): 6666 SI
EC50 (MT4 [3]): 0.03 µM
CC50 (MT4 [4]): 200 µM
IC50 [2]: 0.04 µM

CCCCSc1nc(O)cc(Cc2c(F)cccc2F)n1
Selectivity index (MT4 [1]): 900 SI
EC50 (MT4 [3]): 0.18 µM
CC50 (MT4 [4]): 162 µM
IC50 [2]: 0.2 µM

Oc1cc(Cc2c(Cl)cccc2Cl)nc(SC2CCCC2)n1
Selectivity index (MT4 [1]): >500 SI
EC50 (MT4 [3]): 0.4 µM
CC50 (MT4 [4]): > 200 µM
IC50 [2]: 0.4 µM

Cc1ccnc2c1NC(=O)c1cccnc1N2C1CC1 [NEVIRAPINE]
CC50 (MT4 [4]): > 200 µM

CCCCSc1nc(O)c(C)c(Cc2c(Cl)cccc2Cl)n1
Selectivity index (MT4 [1]): >171 SI
EC50 (MT4 [3]): 1.1 µM
CC50 (MT4 [4]): > 200 µM
IC50 [2]: 1.15 µM

CCC(C)Sc1nc(O)c(C)c(Cc2cccc([N+](=O)[O-])c2)n1 (stereo not drawn)
Selectivity index (MT4 [1]): >571 SI
EC50 (MT4 [3]): 0.35 µM
CC50 (MT4 [4]): > 200 µM
IC50 [2]: 0.4 µM

CSc1nc(O)cc(Cc2c(F)cccc2F)n1
Selectivity index (MT4 [1]): >247 SI
EC50 (MT4 [3]): 0.81 µM
CC50 (MT4 [4]): > 200 µM
IC50 [2]: 0.8 µM

CCC(C)Sc1nc(O)cc(Cc2ccccc2F)n1 (stereo not drawn)
Selectivity index (MT4 [1]): 769 SI
EC50 (MT4 [3]): 0.26 µM
CC50 (MT4 [4]): 200 µM
IC50 [2]: 0.3 µM

CSc1nc(O)c(C)c(Cc2c(Cl)cccc2Cl)n1
Selectivity index (MT4 [1]): 5.2 SI
EC50 (MT4 [3]): 38 µM
CC50 (MT4 [4]): > 200 µM

CCC(C)Sc1nc(O)c(C)c(Cc2c(Cl)cccc2Cl)n1 (stereo not drawn)
Selectivity index (MT4 [1]): >4000 SI
EC50 (MT4 [3]): 0.05 µM
CC50 (MT4 [4]): > 200 µM
IC50 [2]: 0.06 µM

Cc1c(O)nc(SCC(C)C)nc1Cc1c(Cl)cccc1Cl
Selectivity index (MT4 [1]): >166 SI
EC50 (MT4 [3]): 1.2 µM
CC50 (MT4 [4]): > 200 µM
IC50 [2]: 1.1 µM

Oc1cc(Cc2ccccc2)nc(SC2CCCC2)n1
Selectivity index (MT4 [1]): 86 SI
IC50 [2]: 1.6 µM
